ChEMBL document CHEMBL4316609, “Chemical synthesis and functional characterization of a new class of ceramide analogues as anti-cancer agents” (Bioorg Med Chem, 2019)
The source made the active and inactive calls. The calls are words filed in the database; no cut-off is given here.

Assays:
LS-411N = assay: Potentiation of TRAIL-induced cytotoxicity against human LS411N cells assessed as reduction in cell growth at cytotoxic IC50 measured after 48 hrs by MTT assay; format: functional, cell-based
Outline: (§1)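 Viability read by MTT. Growth inhibition calculated as OD570 of untreated minus OD570 of treated cells; mean and SD.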

[1] = Cytotoxicity against human SA cells measured after 48 hrs by MTT assay; format: functional, cell-based; conditions: +SA cell
Outline: (§2)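 Seeded at 7x10^3 cells/well and allowed 24 h to attach. Compounds added at final 0 to 200 μM and incubated 48 h. Viability read by MTT. IC50 taken as the concentration giving 50% growth inhibition; mean ± SD, N = 4.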

HeLa = assay: Potentiation of TRAIL-induced cytotoxicity against human HeLa cells assessed as reduction in cell growth at cytotoxic IC50 measured after 48 hrs by MTT assay; format: functional, cell-based; outline: as §1
HepG2 [2] = assay: Cytotoxicity against human HepG2 cells measured after 48 hrs by MTT assay; format: functional, cell-based; conditions: HepG2, 48 h; outline: as §2
SiHa = assay: Cytotoxicity against human SiHa cells measured after 48 hrs by MTT assay; format: functional, cell-based; outline: as §2
A-431 = assay: Cytotoxicity against human A431 cells measured after 48 hrs by MTT assay; format: functional, cell-based; conditions: A-431, 48 h; outline: as §2
SW-620 [3] = assay: Cytotoxicity against human SW620 cells measured after 48 hrs by MTT assay; format: functional, cell-based; conditions: SW-620, 48 h; outline: as §2
MCF7 [4] = assay: Potentiation of TRAIL-induced cytotoxicity against human MCF7 cells assessed as reduction in cell growth at cytotoxic IC50 measured after 48 hrs by MTT assay; format: functional, cell-based; outline: as §1
MCF7 [5] = assay: Cytotoxicity against human MCF7 cells measured after 48 hrs by MTT assay; format: functional, cell-based; conditions: MCF7, 48 h; outline: as §2
HepG2 [6] = assay: Potentiation of TRAIL-induced cytotoxicity against human HepG2 cells assessed as reduction in cell growth at cytotoxic IC50 measured after 48 hrs by MTT assay; format: functional, cell-based; outline: as §1
SW-620 [7] = assay: Potentiation of TRAIL-induced cytotoxicity against human SW620 cells assessed as reduction in cell growth at cytotoxic IC50 measured after 48 hrs by MTT assay; format: functional, cell-based; outline: as §1
SW-620 [8] = assay: Induction of apoptosis in human SW620 cells assessed as morphological changes by measuring appearance of shining cells at cytotoxic IC50 measured after 8 to 24 hrs by Hoechst 33342 staining based fluorescence microscopic analysis; format: functional, cell-based
SW-620 [9] = assay: Toxicity in athymic mouse xenografted with human SW620 cells assessed as serum creatine kinase level at 100 mg/kg administered as injection every other day for 15 days measured post last dose by ELISA (reference value: 1.94 +/- 1.04 U/L); conditions: in vivo, 360 h
SW-620 [10] = assay: Induction of apoptosis in human SW620 cells assessed as XIAP protein level at 15 uM measured after 48 hrs by Western blot analysis relative to beta-actin (reference value: 1); format: functional
SW-620 [11] = assay: Induction of apoptosis in human SW620 cells assessed as Bcl-xl protein level at 15 uM measured after 48 hrs by Western blot analysis relative to beta-actin (reference value: 1); format: functional
SW-620 [12] = assay: Induction of apoptosis in human SW620 cells assessed as Bcl-xl protein level at 10 uM measured after 48 hrs by Western blot analysis relative to beta-actin (reference value: 1); format: functional
SW-620 [13] = assay: Induction of apoptosis in human SW620 cells assessed as XIAP protein level at 10 uM measured after 48 hrs by Western blot analysis relative to beta-actin (reference value: 1); format: functional
SW-620 [14] = assay: Induction of apoptosis in human SW620 cells assessed as XIAP protein level at 20 uM measured after 48 hrs by Western blot analysis relative to beta-actin (reference value: 1); format: functional
SW-620 [15] = assay: Antitumor activity against human SW620 cells xenografted in athymic mouse assessed as suppression of tumor growth at 100 mg/kg administered as injection every other day for 15 days measured during compound dosing; format: functional, organism-based
Outline: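 SW620 colon carcinoma cells (3x10^6 per mouse) implanted subcutaneously in athymic mice. Randomised at 60-80 mm³ tumour size, n=6 per group. Dosed 100 mg/kg on alternate days for 15 days. Vehicle control received 200 μL 1% polyoxyethylated castor oil. Tumour measured in three diameters with a caliper to give volume.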

SW-620 [16] = assay: Induction of apoptosis in human SW620 cells assessed as Bcl-xl protein level at 20 uM measured after 48 hrs by Western blot analysis relative to beta-actin (reference value: 1); format: functional

Row | SMILES | Activity (LS-411N) | IC50 [1] [µM] | Activity (HeLa) | IC50 (HepG2 [2]) [µM] | IC50 (SiHa) [µM] | IC50 (A-431) [µM] | IC50 (SW-620 [3]) [µM] | Activity (MCF7 [4]) | IC50 (MCF7 [5]) [µM] | Activity (HepG2 [6]) | Activity (SW-620 [7]) | Activity (SW-620 [8]) | Activity (SW-620 [9]) [U/L] | fold change (FC) (SW-620 [10]) | fold change (FC) (SW-620 [11]) | fold change (FC) (SW-620 [12]) | fold change (FC) (SW-620 [13]) | fold change (FC) (SW-620 [14]) | Activity (SW-620 [15]) | fold change (FC) (SW-620 [16])
1 | CCCCCCCCNC(=O)[C@@H](NC(=O)c1cc2ccccc2o1)[C@@H](C)O | Active | 40.8 | Active | 81.3 | 66.5 | 52.7 | 200 | Active | 47.2 | Active | Active | – | – | – | – | – | – | – | – | –
2 | CCCCCCCCCCCCCCNC(=O)[C@@H](NC(=O)c1cc2ccccc2n1C)[C@@H](C)O | – | 25.7 | – | 34.5 | 26.5 | 13.7 | 21.5 | – | 25.7 | – | – | Active | – | – | – | – | – | – | – | –
3 | CCCCCCCCCCCCCCNC(=O)[C@@H](NS(=O)(=O)c1ccc2ccccc2c1)[C@@H](C)O | – | 10.2 | – | 11.4 | 11.1 | 19.6 | 9.36 | – | 12.2 | – | – | Active | 2.63 | 1.14 | 1.08 | 1.05 | 1.21 | 0.93 | Active | 0.55
4 | CCCCCCCCCCCCCCNC(=O)[C@@H](NC(=O)Cc1c[nH]c2ccccc12)[C@@H](C)O | – | 11.5 | – | 21.1 | 4.8 | 15.5 | 22 | – | 6.81 | – | – | Active | 2.44 | 0.86 | 1.46 | 1.32 | 1.03 | 0.06 | Active | 0.47
5 | CCCCCCCCCCCCCCNC(=O)[C@@H](N)[C@@H](C)O | – | 11 | – | – | 11 | 14.6 | 18.7 | – | 10.7 | – | – | – | 2.98 | 1.29 | 0.68 | 0.82 | 1.22 | 0.15 | Active | 0.34
6 | CCCCCCCCCCCCCCNC(=O)[C@@H](NS(=O)(=O)c1ccc(C)cc1)[C@@H](C)O | – | 10.9 | – | 10.9 | 19.2 | 12 | 15.2 | – | 12.9 | – | – | Active | 2.32 | 1 | 0.73 | 0.88 | 1.06 | 0.94 | Active | 0.67
